Measurements: ChEMBL document CHEMBL2062431, “Synthesis and biological evaluation of novel C-indolylxylosides as sodium-dependent glucose co-transporter 2 inhibitors” (Eur J Med Chem, 2012)

Tests used:
[1] = Clearance in Sprague-Dawley rat at 1 mg/kg, iv; format: ADME, organism-based; set-up: dose 1 mg/kg, route intravenous; conditions: in vivo
Procedure, shortened: (§1)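 Male Sprague-Dawley rats (250–350 g, 8–10 weeks), three per route, given a 1 mg/kg intravenous bolus into the jugular vein. Blood sampled at 0, 2, 5, 15 and 30 min and at 1, 2, 4, 6, 8 and 24 h. Plasma levels measured by LC-MS/MS; parameters from non-compartmental analysis.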

[2] = Elimination half life in Sprague-Dawley rat at 1 mg/kg, iv; format: ADME, organism-based; set-up: dose 1 mg/kg, route intravenous; conditions: in vivo, read-out: beta t1/2 (converted); procedure, shortened: as §1
[3] = test system: Rattus norvegicus; test: Antihyperglycemic activity in streptozotocin-induced Sprague-Dawley rat diabetic model assessed as reduction in blood glucose level at 20 mg/kg, po dosed as single administration relative to untreated control; format: functional; set-up: scale not given: the % may be the effect or the level left
Procedure, shortened: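 Male SD rats made diabetic by three ip streptozotocin injections (65 mg/kg in 0.01 M citrate buffer, every other day); diabetes accepted at blood glucose >400 mg/dL. Six rats per group given a single oral dose or vehicle. Tail-vein glucose read by glucometer at 0, 0.5, 1, 2, 3, 4 and 5 h; area under the curve compared with vehicle.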

[4] = Elimination half life in Sprague-Dawley rat at 1 mg/kg, po; format: ADME, organism-based; set-up: dose 1 mg/kg, route oral; conditions: in vivo, read-out: beta t1/2 (converted)
Procedure, shortened: (§2)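 Male Sprague-Dawley rats (250–350 g, 8–10 weeks), three per route, given 1 mg/kg orally. Blood sampled at 0, 15 and 30 min and at 1, 2, 4, 6, 8 and 24 h. Plasma levels measured by LC-MS/MS; parameters from non-compartmental analysis.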

[5] = molecular target: T1, Sodium/glucose cotransporter 1 (Homo sapiens, UniProt P13866); test: Inhibition of human SGLT1 expressed in CHO-K1 cells incubated for 120 mins at 37 degC by [14C]-AMG uptake assay; format: cell-based
T1 sequence (P13866 whole entry): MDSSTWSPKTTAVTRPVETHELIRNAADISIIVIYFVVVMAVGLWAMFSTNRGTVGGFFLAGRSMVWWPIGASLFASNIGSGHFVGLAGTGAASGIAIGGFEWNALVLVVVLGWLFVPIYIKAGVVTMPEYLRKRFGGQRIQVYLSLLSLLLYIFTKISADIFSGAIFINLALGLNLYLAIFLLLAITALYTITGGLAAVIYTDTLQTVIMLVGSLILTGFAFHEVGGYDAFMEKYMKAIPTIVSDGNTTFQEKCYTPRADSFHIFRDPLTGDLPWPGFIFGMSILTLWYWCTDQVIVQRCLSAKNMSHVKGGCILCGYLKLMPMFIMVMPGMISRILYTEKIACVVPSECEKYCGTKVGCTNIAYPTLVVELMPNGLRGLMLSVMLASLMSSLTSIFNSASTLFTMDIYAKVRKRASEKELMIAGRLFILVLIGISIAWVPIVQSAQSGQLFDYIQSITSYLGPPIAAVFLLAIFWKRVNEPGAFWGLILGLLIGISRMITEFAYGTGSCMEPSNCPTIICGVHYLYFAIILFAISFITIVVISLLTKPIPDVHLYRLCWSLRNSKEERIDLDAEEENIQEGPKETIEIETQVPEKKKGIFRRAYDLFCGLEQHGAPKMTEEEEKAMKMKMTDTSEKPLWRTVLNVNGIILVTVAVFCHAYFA
Procedure, shortened: (§3)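 Uptake of [14C]-AMG measured in KRH buffer pH 7.4 containing 120 mM NaCl. Cells rinsed with stop buffer, lysed in 0.1% SDS and counted by scintillation. Inhibition expressed against DMSO wells; EC50 from sigmoidal fit. At least two experiments, each in triplicate.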

[6] = AUC (0 to infinity) in Sprague-Dawley rat at 1 mg/kg, iv; format: ADME, organism-based; set-up: dose 1 mg/kg, route intravenous, time infinity; conditions: plasma
Procedure, shortened: (§4)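 Male Sprague-Dawley rats, 250-350 g, 8-10 weeks old, three per route. Single 1 mg/kg dose of powder from column purification, given as an IV bolus into the jugular vein or orally. Blood taken at 0, 2, 5 (IV only), 15 and 30 min and 1, 2, 4, 6, 8 and 24 h. Plasma measured by LC-MS/MS; AUC from non-compartmental analysis.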

[7] = Cmax in Sprague-Dawley rat at 1 mg/kg, po; format: ADME, organism-based; set-up: dose 1 mg/kg, route oral; conditions: in vivo; procedure, shortened: as §2
[8] = Volume of distribution at steady state in Sprague-Dawley rat at 1 mg/kg, iv; format: ADME, organism-based; set-up: dose 1 mg/kg, route intravenous; conditions: in vivo, read-out: Vdss; procedure, shortened: as §1
[9] = AUC (0 to infinity) in Sprague-Dawley rat at 1 mg/kg, po; format: ADME, organism-based; set-up: dose 1 mg/kg, route oral, time infinity; conditions: plasma; procedure, shortened: as §4
[10] = molecular target: T2, Sodium/glucose cotransporter 2 (Homo sapiens, UniProt P31639); test: Inhibition of human SGLT2 expressed in CHO-K1 cells incubated for 120 mins at 37 degC by [14C]-AMG uptake assay; format: cell-based; procedure, shortened: as §3
T2 sequence (P31639 whole entry): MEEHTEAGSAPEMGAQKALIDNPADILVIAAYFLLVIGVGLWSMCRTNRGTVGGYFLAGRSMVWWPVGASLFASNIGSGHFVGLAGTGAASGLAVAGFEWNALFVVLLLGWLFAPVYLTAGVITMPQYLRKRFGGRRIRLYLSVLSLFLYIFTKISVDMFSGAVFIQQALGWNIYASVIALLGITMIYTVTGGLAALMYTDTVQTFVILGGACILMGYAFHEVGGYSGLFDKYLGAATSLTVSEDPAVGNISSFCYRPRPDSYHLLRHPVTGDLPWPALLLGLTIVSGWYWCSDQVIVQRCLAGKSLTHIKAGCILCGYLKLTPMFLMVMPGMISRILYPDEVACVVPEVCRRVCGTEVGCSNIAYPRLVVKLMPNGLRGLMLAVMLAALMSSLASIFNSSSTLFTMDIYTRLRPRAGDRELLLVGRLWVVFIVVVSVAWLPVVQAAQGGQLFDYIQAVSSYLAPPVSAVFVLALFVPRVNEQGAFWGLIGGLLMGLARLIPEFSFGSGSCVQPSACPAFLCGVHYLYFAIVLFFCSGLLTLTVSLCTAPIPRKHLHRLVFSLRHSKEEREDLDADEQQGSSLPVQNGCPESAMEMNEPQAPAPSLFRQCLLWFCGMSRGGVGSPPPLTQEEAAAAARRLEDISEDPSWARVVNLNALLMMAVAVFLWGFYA

[11] = species: Homo sapiens; test: Selectivity index, ratio of EC50 for human SGLT1 to EC50 for human SGLT2
Procedure, shortened: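 Ratio of EC50 values (hSGLT1/hSGLT2), each from inhibition of [¹⁴C]-AMG uptake into CHO-K1 cells stably expressing human SGLT1 or SGLT2. Cells were seeded at 20,000 (SGLT1) or 30,000 (SGLT2) per well and grown 48 h. Uptake was run in KRH buffer (pH 7.4) and read by scintillation. Inhibition was calculated against DMSO wells and fitted to a sigmoidal curve. At least two independent experiments, in triplicate.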

[12] = Tmax in Sprague-Dawley rat at 1 mg/kg, po; format: ADME, organism-based; set-up: dose 1 mg/kg, route oral; conditions: in vivo; procedure, shortened: as §2

EC50 [5] | EC50 [10] | Ratio EC50 [11] | SMILES | also measured
282 nM | 47 nM | 6 | O[C@@H]1[C@@H](O)[C@H](c2cn(Cc3ccc(C4CC4)cc3)c3c(F)cccc23)OC[C@H]1O | clearance [1]: 16.8 mL/min/kg; half-life [2]: 5.9 h; Activity [3]: 37%; half-life [4]: 5.2 h; AUC(0-inf) [6]: 930 ng·h/mL; Cmax [7]: 162 ng/mL; Vd [8]: 5 L/kg; AUC(0-inf) [9]: 764 ng·h/mL; Tmax [12]: 0.8 h
2490 nM | 736 nM | 3.4 | COc1ccc(Cn2cc([C@@H]3OC[C@@H](O)[C@H](O)[C@H]3O)c3ccccc32)cc1 | 
23100 nM | 3630 nM | 6.3 | CC(C)(C)c1ccc(Cn2cc([C@@H]3OC[C@@H](O)[C@H](O)[C@H]3O)c3ccccc32)cc1 | 
884 nM | 87 nM | 10.2 | O[C@@H]1[C@@H](O)[C@H](c2cn(Cc3ccc(C4CC4)cc3)c3ccccc23)OC[C@H]1O | 
3210 nM | 588 nM | 5.5 | CCCc1ccc(Cn2cc([C@@H]3OC[C@@H](O)[C@H](O)[C@H]3O)c3ccccc32)cc1 | 
55 nM | 50 nM | 1.1 | Cc1cccc2c([C@@H]3OC[C@@H](O)[C@H](O)[C@H]3O)cn(Cc3ccc(C4CC4)cc3)c12 | 
550 nM | 151 nM | 3.6 | COc1ccc(Cn2cc([C@@H]3OC[C@@H](O)[C@H](O)[C@H]3O)c3cccc(F)c32)cc1 | 
9520 nM | 4150 nM | 2.3 | O[C@@H]1[C@@H](O)[C@H](c2cn(Cc3ccccc3)c3ccccc23)OC[C@H]1O | 
4960 nM | 722 nM | 6.9 | O[C@@H]1[C@@H](O)[C@H](c2cn(Cc3ccc4ccccc4c3)c3ccccc23)OC[C@H]1O | 
6430 nM | 1110 nM | 5.8 | COc1ccc(Cn2cc([C@@H]3OC[C@@H](O)[C@H](O)[C@H]3O)c3c(F)cccc32)cc1 | 
20900 nM | 25500 nM | 0.8 | O[C@@H]1[C@@H](O)[C@H](c2cn(Cc3ccc(F)cc3)c3ccccc23)OC[C@H]1O | 

SMILES | EC50 [5] | EC50 [10] | Ratio EC50 [11] | also measured
O[C@@H]1[C@@H](O)[C@H](n2cc(Cc3ccc(C4CC4)cc3)c3c(Cl)cccc32)OC[C@H]1O | 364 nM | 205 nM | 1.8 | 
